Compound activity as filed in PubChem.
SIRT5 block: SIRT5 desuccinylase inhibitors, primary screen, biochemical, fluorescence imaging, single point, set 5; actives 1.1% (n = 330,000); Purified SirT5, succinyl-peptide AMC, trypsin-coupled fluorescence; inhibition, % at 15 µM; NAD-dependent protein deacylase sirtuin-5, mitochondrial (Homo sapiens), Q9NXA8; AID 652115, 2013; in the data active = inhibition above about 15%
ERp5 inh: inhibitors of ERp5-driven insulin aggregation, primary screen, biochemical, turbidity, absorbance 650 nm, single point; Protein disulfide-isomerase A6 (Homo sapiens), Q15084; inhibition, % at 9.99 µM; 90 min; actives 0.05% (n = 350,000);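 active = mean replicate inhibition above about 25%, with every replicate also reaching it, limit read from the data, passing the limit was not always enough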
Target sequence (Q15084 whole entry, looked up): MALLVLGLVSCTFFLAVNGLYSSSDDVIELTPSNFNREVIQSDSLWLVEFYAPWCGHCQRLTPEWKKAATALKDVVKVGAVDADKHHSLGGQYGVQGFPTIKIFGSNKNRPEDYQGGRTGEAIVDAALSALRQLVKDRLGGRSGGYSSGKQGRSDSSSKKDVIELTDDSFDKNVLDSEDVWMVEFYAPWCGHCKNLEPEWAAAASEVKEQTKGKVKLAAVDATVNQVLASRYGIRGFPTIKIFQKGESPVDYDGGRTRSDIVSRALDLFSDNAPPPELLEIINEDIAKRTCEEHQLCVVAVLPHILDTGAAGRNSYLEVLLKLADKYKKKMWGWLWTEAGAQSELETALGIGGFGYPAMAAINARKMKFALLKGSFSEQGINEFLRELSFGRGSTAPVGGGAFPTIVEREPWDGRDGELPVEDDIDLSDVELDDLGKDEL
S100A4 MyoIIA: inhibitors of S100A4-myosin IIA peptide binding, primary screen, biochemical, fluorescence polarization, TAMRA-MyoIIA peptide | inhibition, % at 10.7 µM | AID 652163, 2013 | actives 0.14% (n = 360,000) | Protein S100-A4 (Homo sapiens), P26447;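 active = mean inhibition of at least 70% across replicates, with every replicate also reaching that level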
Target sequence (P26447 whole entry, looked up): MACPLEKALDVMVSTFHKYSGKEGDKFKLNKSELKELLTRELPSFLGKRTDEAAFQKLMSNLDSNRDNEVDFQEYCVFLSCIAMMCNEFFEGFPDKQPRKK
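incubation = readout 5 min after mixing, signal stable up to 60 min | system = S100A4 monomer protein | buffer or medium = HEPES pH 7.2 with CaCl2, KCl, NaCl, DTT, Triton | benchmarks = neutral control DMSO, positive control TFP | also added = fluorescent myosin IIA peptide, 5 nM | compound dosing = one concentration per compound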
INS-1E GSIS act: GLuc luminescence reporter in INS-1E cells, primary screen for activators of glucose-dependent secretion of insulin; actives 0.61% (n = 370,000); INS-1E GLuc reporter insulin secretion, 2-3 h; activation, % at 16.6 µM;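 active = lowest replicate activation of at least 40%, so every replicate reaches that level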
PDI turbidity: inhibitors of human PDI, primary screen, biochemical, turbidity, single point, plate reader; inhibition, % at 10 µM; Protein disulfide-isomerase (Homo sapiens), P07237; actives 0.052% (n = 350,000); PDI insulin aggregation turbidity, A650, 90 min;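 active = mean inhibition across replicates of 30% or more, whatever share of single replicates reach that level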
Large screens that a line does not name were inactive; ! = not active in a repeat. This is a sample that favours compounds with a hit; in the whole collection about 1.5% have one here.

C[C@@H]1CN([C@@H](C)CO)C(=O)Cc2cc(NC(=O)CCCCCC(=O)Nc3ccccc3N)ccc2O[C@H]1CN(C)C(=O)NC1CCCCC1	none (no result: PDI turbidity)
O=C(O)CCCC(=O)N1CCc2cc(S(=O)(=O)N3CCc4ccccc43)ccc21	SIRT5 block 28 (no result: PDI turbidity)
C[C@@H]1CN([C@@H](C)CO)C(=O)Cc2cc(NS(=O)(=O)c3cccs3)ccc2O[C@H]1CN(C)CC1CCCCC1	SIRT5 block 15 (no result: PDI turbidity)
CCOc1ccc(CCNC(=O)COC(=O)c2cccc(N(C)C)c2)cc1OCC	INS-1E GSIS act 52
COc1cccc(NC(=O)N(C)C[C@@H]2Oc3cc(-c4ccccc4F)ccc3S(=O)(=O)N([C@H](C)CO)C[C@@H]2C)c1	SIRT5 block 17 (no result: PDI turbidity)
NC(=NC(=O)c1ccc(Cl)cc1)N1N=CCC1c1ccccc1 (stereo not drawn)	SIRT5 block 16
C[C@@H]1CN([C@H](C)CO)C(=O)c2cccc(NS(=O)(=O)c3ccc(F)cc3)c2O[C@H]1CN(C)CC1CCCCC1	none (no result: PDI turbidity)
CC(C)CC#Cc1ccc2c(c1)O[C@H](CN(C)C(=O)CN(C)C)[C@H](C)CN([C@H](C)CO)S2(=O)=O	none (no result: PDI turbidity)
O=C(Nc1ccc2c(c1)OCO2)N[C@@H]1CC[C@H](CCNC(=O)C2CCCCC2)O[C@H]1CO	none (no result: PDI turbidity)
CC(C)CC#Cc1ccc2c(c1)O[C@H](CN(C)C(=O)C1CCCCC1)[C@H](C)CN([C@@H](C)CO)S2(=O)=O	SIRT5 block 22 (no result: PDI turbidity)
COCCNC(=O)C[C@@H]1C[C@@H]2c3cc(NC(=O)c4ccc5c(c4)OCO5)ccc3O[C@@H]2[C@H](CO)O1	none (no result: PDI turbidity)
CC1CCN(S(=O)(=O)c2ccc(C(=O)OCc3ccc4c(c3)OCO4)cc2)CC1	INS-1E GSIS act 142 (no result: SIRT5 block, ERp5 inh, S100A4 MyoIIA)
CC1Cc2ccccc2N1C(=S)NC(=O)c1ccc(Cl)cc1Cl (stereo not drawn)	none (no result: SIRT5 block)
Cc1cc(C)cc(C(=O)N2CCC(CCC(=O)NC3CC3)CC2)c1	none
O=C(O)c1ccc(-c2ccc(/C=C3\NC(=O)N(Cc4ccc(Cl)cc4)C3=O)o2)cc1Cl	SIRT5 block 26
C[C@H]1CN([C@@H](C)CO)S(=O)(=O)c2ccc(-c3cccc(F)c3)cc2O[C@@H]1CN(C)C(=O)Nc1cc(F)ccc1F	SIRT5 block 19 (no result: PDI turbidity)
CO[C@H]1CN(C)C(=O)c2cc(NC(=O)c3ccc(F)cc3)ccc2OC[C@H](C)N(C(=O)CC2CC2)C[C@H]1C	none (no result: SIRT5 block, ERp5 inh, S100A4 MyoIIA, PDI turbidity)
COc1ccc(C(=O)NC(=S)Nc2ccc3c4c(cccc24)CC3)cc1OC	INS-1E GSIS act 96 (no result: SIRT5 block, ERp5 inh, S100A4 MyoIIA)
C[C@@H]1CN([C@H](C)CO)C(=O)c2cccc(NS(C)(=O)=O)c2O[C@@H]1CN(C)CC1CC1	S100A4 MyoIIA 126 (no result: PDI turbidity)
Cc1ccc(S(=O)(=O)N2CCN(C(=O)COC(=O)c3ccc(O)cc3)CC2)c(C)c1	INS-1E GSIS act 49
CCCN1[C@@H]2c3ccc(-c4ccncc4)c(=O)n3C[C@H]1[C@H](CO)[C@H]2C(=O)NCC1CC1	none (no result: PDI turbidity)
CNC[C@H]1Oc2ccc(NC(=O)C3CC3)cc2CC(=O)N([C@@H](C)CO)C[C@@H]1C	none (no result: PDI turbidity)
CC(C)NC(=O)N(C)C[C@H]1Oc2c(NC(=O)c3cnccn3)cccc2C(=O)N([C@H](C)CO)C[C@H]1C	none (no result: PDI turbidity)
N#CCSc1nc2ccccc2c(=O)n1C1CCCCC1	INS-1E GSIS act 53.5
C[C@@H]1CN([C@@H](C)CO)C(=O)c2cc(-c3cccc(C#N)c3)cnc2O[C@H]1CN(C)Cc1cncnc1	ERp5 inh 84 (no result: PDI turbidity)
O=[N+]([O-])c1cccc(-c2nc3ccccc3s/c2=N/O)c1	INS-1E GSIS act 82
COC(=O)c1ccc(COC(=O)c2ccc(S(=O)(=O)N3CCC(C)CC3)cc2)o1	none (no result: SIRT5 block, ERp5 inh, S100A4 MyoIIA, INS-1E GSIS act)
Cc1ccc(S(=O)(=O)Nc2ccc3c(c2)C(=O)N([C@H](C)CO)C[C@H](C)[C@H](CN(C)Cc2ccc(C(F)(F)F)cc2)OCCCC[C@H](C)O3)cc1	SIRT5 block 32 (no result: PDI turbidity)
N#CC12COC3(CCCCC3C1(C#N)C#N)OC2=N (stereo not drawn)	S100A4 MyoIIA 79
Oc1ccc(-c2nccc(-c3ccc(Cl)cc3)n2)cc1	none
O=C(COc1ccccc1)Nc1ccccc1C(=O)NC1CC1	INS-1E GSIS act 44
Nc1ncnc2c1nc(Sc1ccc(Cl)cc1)n2[C@@H]1O[C@@H]2COP(=O)(O)O[C@H]2[C@H]1O	INS-1E GSIS act 64
CN1CCN(C(=O)c2cc3c(c(-c4cccc(-c5ccc(C(=O)N(C)C)cc5)c4)n2)[C@H](CCO)N([S@@](=O)C(C)(C)C)C3)CC1	none (no result: PDI turbidity)
O=C(C[C@H]1C[C@H]2c3cc(NS(=O)(=O)c4ccc(F)cc4)ccc3O[C@H]2[C@@H](CO)O1)NCc1cccc(F)c1	none (no result: PDI turbidity)
S=c1[nH]nc(-c2ccccc2)n1/N=C/c1cccs1	none (no result: SIRT5 block)
O=C(C[C@H]1CC[C@@H](NS(=O)(=O)c2ccc(F)cc2)[C@@H](CO)O1)NCc1ccc(Cl)c(Cl)c1	none (no result: PDI turbidity)
CCC(=O)N1[C@@H]2c3ccc(-c4ccccc4F)c(=O)n3C[C@H]1[C@H](CO)[C@H]2C(=O)NC1CCC1	none (no result: PDI turbidity)
CCCCOc1ccc(C2=NNC(=O)CC2)cc1	INS-1E GSIS act 45
COc1ccc(NC(=O)N[C@@H]2CC[C@H](CCn3cc(C4(O)CCCC4)nn3)O[C@H]2CO)cc1	none (no result: PDI turbidity)
C[C@@H]1CN([C@H](C)CO)C(=O)c2c(c3ccccc3n2C)-c2ccccc2CO[C@@H]1CN(C)Cc1ccc2c(c1)OCO2	none (no result: PDI turbidity)
Cc1ccc(S(=O)(=O)N[C@@H]2CC[C@@H](CCn3cc(-c4cccc(F)c4)nn3)O[C@H]2CO)cc1	none (no result: PDI turbidity)
CC(C)(C)c1ccc(OC(=O)N2CCOCC2)cc1	SIRT5 block 16
Cc1noc(C)c1NC(=O)N(C)C[C@H]1Oc2c(NC(=O)C3CCCCC3)cccc2C(=O)N([C@H](C)CO)C[C@@H]1C	INS-1E GSIS act 41!
Cc1noc(C)c1NC(=O)Nc1ccc2c(c1)C(=O)N([C@H](C)CO)C[C@H](C)[C@@H](CN(C)C(=O)C1CCCCC1)OCCCC[C@H](C)O2	none (no result: PDI turbidity)
C[C@H](CO)N1C[C@H](C)[C@H](CN(C)C(=O)CCC(F)(F)F)OCCCC[C@H](C)Oc2ccc(NS(=O)(=O)c3ccc(Cl)cc3)cc2C1=O	SIRT5 block 17, ERp5 inh 81 (no result: PDI turbidity)
CO[C@@H]1CN(C)C(=O)c2ccc(NC(=O)NC(C)C)cc2OC[C@@H](C)N(Cc2ccccc2)C[C@H]1C	none (no result: ERp5 inh, PDI turbidity)
C[C@H](CO)N1C[C@H](C)[C@H](CN(C)C(=O)C2CCCCC2)OCCCC[C@H](C)Oc2ccc(NS(=O)(=O)c3ccc(F)cc3)cc2C1=O	none (no result: PDI turbidity)
COc1ccc(CN(C)C[C@H]2Oc3ccc(NC(=O)CCCCCC(=O)Nc4ccccc4N)cc3CC(=O)N([C@@H](C)CO)C[C@@H]2C)cc1	none (no result: PDI turbidity)
